Results published in ChEMBL document CHEMBL2146456, “Identification and characterization of GABA(A) receptor modulatory diterpenes from Biota orientalis that decrease locomotor activity in mice” (J Nat Prod, 2011).
Blank lines part the entries; values can stand above or below the molecule they belong to. Activity calls are given as the source filed them. The rule behind the calls is not given here.

Legend:
[1] = system: Oocyte; assay: Allosteric modulation of gamma-aminobutyric acid receptor A alpha1beta2gamma2S expressed in Xenopus oocytes assessed as potentiation of GABA-mediated chloride current at 10 uM by voltage clamp analysis relative to control; format: cell-based
Outline: (§1)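 Oocytes were injected with α1β2γ2S, α1β3γ2S, α2β2γ2S, α3β2γ2S or α5β2γ2S cRNAs at a 1:1:10 ratio. Two-electrode voltage clamp was run 1–5 days post-injection in HEPES-buffered saline at pH 7.4. Compounds in GABA EC5–10 (3–10 μM) were given by automated fast perfusion: screening at 10 and 100 μM (n = 2), otherwise concentration series. Potentiation = I(GABA+Comp)/IGABA − 1, with nonlinear regression fits.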

[2] = system: Oocyte; assay: Allosteric modulation of gamma-aminobutyric acid receptor A alpha1beta2gamma2S expressed in Xenopus oocytes assessed as potentiation of GABA-mediated chloride current at 100 uM by voltage clamp analysis relative to control; format: cell-based; outline: as §1
[3] = system: Oocyte; assay: Allosteric modulation of gamma-aminobutyric acid receptor A alpha1beta1gamma2S expressed in Xenopus oocytes assessed as potentiation of GABA-mediated chloride current at 0.1 to 500 uM by voltage clamp analysis relative to control; format: cell-based
Outline: (§2)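 α1β1γ2S cRNAs (3:1:10) injected into Xenopus oocytes and recorded 1–5 days later by two-microelectrode voltage clamp. Bath was 90 mM NaCl, 1 mM KCl, 1 mM MgCl2, 1 mM CaCl2, 5 mM HEPES, pH 7.4. Compound was co-applied by fast perfusion with GABA at EC5–10 (3–10 μM). Enhancement = I(GABA+Comp)/IGABA − 1. Concentration-response curves fitted by nonlinear regression.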

[4] = (§3) Allosteric modulation of gamma-aminobutyric acid receptor A alpha1beta2gamma2S expressed in Xenopus oocytes assessed as potentiation of GABA-mediated chloride current by voltage clamp analysis; format: cell-based; details: Oocyte; outline: as §1
[5] = system: Oocyte; assay: as §3; format: cell-based; outline: as §1
[6] = system: Oocyte; assay: Allosteric modulation of gamma-aminobutyric acid receptor A alpha1beta2gamma2S expressed in Xenopus oocytes assessed as potentiation of GABA-mediated chloride current at 30 uM by voltage clamp analysis; format: cell-based; outline: as §1
[7] = system: Oocyte; assay: Allosteric modulation of gamma-aminobutyric acid receptor A alpha2beta2gamma2S expressed in Xenopus oocytes assessed as potentiation of GABA-mediated chloride current at 0.1 to 500 uM by voltage clamp analysis relative to control; format: cell-based; outline: as §1
[8] = system: Oocyte; assay: Agonist activity at gamma-aminobutyric acid receptor A alpha5beta2gamma2S expressed in Xenopus oocytes assessed as potentiation of GABA-mediated chloride current by voltage clamp analysis; format: functional, cell-based; outline: as §1
[9] = system: Oocyte; assay: Agonist activity at gamma-aminobutyric acid receptor A alpha3beta2gamma2S expressed in Xenopus oocytes assessed as potentiation of GABA-mediated chloride current by voltage clamp analysis; format: functional, cell-based; outline: as §1
[10] = system: Oocyte; assay: Allosteric modulation of gamma-aminobutyric acid receptor A alpha5beta2gamma2S expressed in Xenopus oocytes assessed as potentiation of GABA-mediated chloride current at 0.1 to 500 uM by voltage clamp analysis relative to control; format: cell-based; outline: as §1
[11] = (§4) Allosteric modulation of gamma-aminobutyric acid receptor A alpha1beta1gamma2S expressed in Xenopus oocytes assessed as potentiation of GABA-mediated chloride current by voltage clamp analysis; format: cell-based; details: Oocyte; outline: as §2
[12] = system: Oocyte; assay: as §4; format: cell-based; outline: as §2
[13] = system: Oocyte; assay: Agonist activity at gamma-aminobutyric acid receptor A alpha1beta3gamma2S expressed in Xenopus oocytes assessed as potentiation of GABA-mediated chloride current by voltage clamp analysis; format: functional, cell-based; outline: as §1
[14] = (§5) Allosteric modulation of gamma-aminobutyric acid receptor A alpha3beta2gamma2S expressed in Xenopus oocytes assessed as potentiation of GABA-mediated chloride current by voltage clamp analysis; format: cell-based; details: Oocyte; outline: as §1
[15] = system: Oocyte; assay: as §5; format: cell-based; outline: as §1
[16] = system: Oocyte; assay: Allosteric modulation of gamma-aminobutyric acid receptor A alpha3beta2gamma2S expressed in Xenopus oocytes assessed as potentiation of GABA-mediated chloride current at 0.1 to 500 uM by voltage clamp analysis relative to control; format: cell-based; outline: as §1
[17] = biological target: T1, GABA-A receptor; GABA-A site (alpha1/beta2 interface) (Homo sapiens) (UniProt P14867+P47870); assay: Allosteric modulation of gamma-aminobutyric acid receptor A alpha1beta2 expressed in Xenopus oocytes assessed as potentiation of GABA-mediated chloride current at 100 uM by voltage clamp analysis; format: cell-based; details: Oocyte
[18] = system: Oocyte; assay: Allosteric modulation of gamma-aminobutyric acid receptor A alpha1beta2gamma2S expressed in Xenopus oocytes assessed as potentiation of GABA-mediated chloride current at 500 uM by voltage clamp analysis relative to control; format: cell-based; outline: as §1
[19] = system: Oocyte; assay: Agonist activity at gamma-aminobutyric acid receptor A alpha1beta1gamma2S expressed in Xenopus oocytes assessed as potentiation of GABA-mediated chloride current at 300 uM by voltage clamp analysis; format: functional, cell-based; outline: as §2
[20] = (§6) Allosteric modulation of gamma-aminobutyric acid receptor A alpha2beta2gamma2S expressed in Xenopus oocytes assessed as potentiation of GABA-mediated chloride current by voltage clamp analysis; format: cell-based; details: Oocyte; outline: as §1
[21] = system: Oocyte; assay: as §6; format: cell-based; outline: as §1
[22] = system: Oocyte; assay: Agonist activity at gamma-aminobutyric acid receptor A alpha2beta2gamma2S expressed in Xenopus oocytes assessed as potentiation of GABA-mediated chloride current by voltage clamp analysis; format: functional, cell-based; outline: as §1
[23] = (§7) Allosteric modulation of gamma-aminobutyric acid receptor A alpha5beta2gamma2S expressed in Xenopus oocytes assessed as potentiation of GABA-mediated chloride current by voltage clamp analysis relative to control; format: cell-based; details: Oocyte; outline: as §1
[24] = system: Oocyte; assay: as §7; format: cell-based; outline: as §1
[25] = (§8) Allosteric modulation of gamma-aminobutyric acid receptor A alpha1beta3gamma2S expressed in Xenopus oocytes assessed as potentiation of GABA-mediated chloride current by voltage clamp analysis; format: cell-based; details: Oocyte; outline: as §1
[26] = system: Oocyte; assay: as §8; format: cell-based; outline: as §1
[27] = system: Oocyte; assay: Allosteric modulation of gamma-aminobutyric acid receptor A alpha1beta2gamma2S expressed in Xenopus oocytes assessed as potentiation of GABA-mediated chloride current at 100 uM by voltage clamp analysis; format: cell-based; outline: as §1
[28] = system: Oocyte; assay: Allosteric modulation of gamma-aminobutyric acid receptor A alpha1beta3gamma2S expressed in Xenopus oocytes assessed as potentiation of GABA-mediated chloride current at 0.1 to 500 uM by voltage clamp analysis relative to control; format: cell-based; outline: as §1
[29] = biological target: T1, GABA-A receptor; GABA-A site (alpha1/beta2 interface) (Homo sapiens); assay: Allosteric modulation of gamma-aminobutyric acid receptor A alpha1beta2 expressed in Xenopus oocytes assessed as potentiation of GABA-mediated chloride current at 30 uM by voltage clamp analysis; format: cell-based; details: Oocyte
[30] = system: Oocyte; assay: Agonist activity at gamma-aminobutyric acid receptor A alpha1beta2gamma2S expressed in Xenopus oocytes assessed as potentiation of GABA-mediated chloride current by voltage clamp analysis; format: functional, cell-based; outline: as §1
[31] = system: Oocyte; assay: Ratio of isopimaric acid EC50 to compound EC50 for gamma-aminobutyric acid receptor A alpha1beta3gamma2S expressed in Xenopus oocytes assessed as potentiation of GABA-mediated chloride current by voltage clamp analysis; format: cell-based
[32] = system: Oocyte; assay: Ratio of isopimaric acid Imax to compound Imax for gamma-aminobutyric acid receptor A alpha1beta3gamma2S expressed in Xenopus oocytes assessed as potentiation of GABA-mediated chloride current at 0.1 to 500 uM by voltage clamp analysis; format: cell-based
[33] = system: Oocyte; assay: Ratio of isopimaric acid EC50 to compound EC50 for gamma-aminobutyric acid receptor A alpha5beta2gamma2S expressed in Xenopus oocytes assessed as potentiation of GABA-mediated chloride current by voltage clamp analysis; format: cell-based
[34] = system: Oocyte; assay: Ratio of isopimaric acid Imax to compound Imax for gamma-aminobutyric acid receptor A alpha5beta2gamma2S expressed in Xenopus oocytes assessed as potentiation of GABA-mediated chloride current at 0.1 to 500 uM by voltage clamp analysis; format: cell-based
[35] = system: Oocyte; assay: Ratio of isopimaric acid EC50 to compound EC50 for gamma-aminobutyric acid receptor A alpha1beta2gamma2S expressed in Xenopus oocytes assessed as potentiation of GABA-mediated chloride current by voltage clamp analysis; format: cell-based
[36] = system: Oocyte; assay: Ratio of isopimaric acid EC50 to compound EC50 for gamma-aminobutyric acid receptor A alpha1beta1gamma2S expressed in Xenopus oocytes assessed as potentiation of GABA-mediated chloride current by voltage clamp analysis; format: cell-based
[37] = system: Oocyte; assay: Ratio of isopimaric acid Imax to compound Imax for gamma-aminobutyric acid receptor A alpha3beta2gamma2S expressed in Xenopus oocytes assessed as potentiation of GABA-mediated chloride current at 0.1 to 500 uM by voltage clamp analysis; format: cell-based
[38] = system: Mus musculus; assay: Anxiolytic activity in C57Bl/6N mouse assessed as ambulation distance at 3 mg/kg, ip measured after 30 mins by open field test ( Rvb = 31.8 +/- 1.7 m); format: functional; details: route intraperitoneal
[39] = system: Oocyte; assay: Allosteric modulation of gamma-aminobutyric acid receptor A alpha1beta2gamma2S expressed in Xenopus oocytes assessed as potentiation of GABA-mediated chloride current at 0.1 to 500 uM by voltage clamp analysis relative to control; format: cell-based
Outline: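 Two-electrode voltage clamp on Xenopus oocytes injected with α1, β2, γ2S cRNA at a 1:1:10 ratio, recorded on days 1–5 at a holding potential of […]. Bath: 90 mM NaCl, 1 mM KCl, 1 mM MgCl2, 1 mM CaCl2, 5 mM HEPES pH 7.4. Compound was co-applied by fast perfusion with GABA EC5-10 (typically 3–10 μM). Potentiation was calculated as I(GABA+Comp)/IGABA − 1, and concentration-response curves were fitted by nonlinear regression.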

[40] = system: Mus musculus; assay: Anxiolytic activity in C57Bl/6N mouse assessed as ambulation distance at 30 mg/kg, ip measured after 30 mins by open field test ( Rvb = 31.8 +/- 1.7 m); format: functional; details: route intraperitoneal
[41] = system: Oocyte; assay: Ratio of isopimaric acid EC50 to compound EC50 for gamma-aminobutyric acid receptor A alpha3beta2gamma2S expressed in Xenopus oocytes assessed as potentiation of GABA-mediated chloride current by voltage clamp analysis; format: cell-based
[42] = system: Oocyte; assay: Ratio of isopimaric acid Imax to compound Imax for gamma-aminobutyric acid receptor A alpha1beta1gamma2S expressed in Xenopus oocytes assessed as potentiation of GABA-mediated chloride current at 0.1 to 500 uM by voltage clamp analysis; format: cell-based
[43] = system: Oocyte; assay: Ratio of isopimaric acid EC50 to compound EC50 for gamma-aminobutyric acid receptor A alpha2beta2gamma2S expressed in Xenopus oocytes assessed as potentiation of GABA-mediated chloride current by voltage clamp analysis; format: cell-based
[44] = system: Oocyte; assay: Ratio of isopimaric acid Imax to compound Imax for gamma-aminobutyric acid receptor A alpha2beta2gamma2S expressed in Xenopus oocytes assessed as potentiation of GABA-mediated chloride current at 0.1 to 500 uM by voltage clamp analysis; format: cell-based
[45] = system: Oocyte; assay: Ratio of isopimaric acid Imax to compound Imax for gamma-aminobutyric acid receptor A alpha1beta2gamma2S expressed in Xenopus oocytes assessed as potentiation of GABA-mediated chloride current at 0.1 to 500 uM by voltage clamp analysis; format: cell-based

- Imax [1]: 13.8%
- Imax [2]: 7.7%
Compound: C=C[C@]1(C)C=C2CC[C@H]3[C@](C)(CO)[C@@H](O)CC[C@]3(C)[C@H]2CC1

- Imax [3]: 716%
- EC50 [4]: 142 µM
- Activity [5]: Dose-dependent effect
- Activity [6]: Active
- Imax [7]: 1030%
- Activity [8]: inactive
- Activity [9]: inactive
- Imax [10]: 472%
- EC50 [11]: 290 µM
- Activity [12]: Dose-dependent effect
- Activity [13]: inactive
- EC50 [14]: 724 µM
- Activity [15]: Dose-dependent effect
- Imax [16]: 1070%
- Activity [17]: Active
- Imax [18]: 425%
- Activity [19]: inactive
- EC50 [20]: 365 µM
- Activity [21]: Dose-dependent effect
- Activity [22]: inactive
- EC50 [23]: 317 µM
- Activity [24]: Dose-dependent effect
- EC50 [25]: 257 µM
- Activity [26]: Dose-dependent effect
- Activity [27]: Active
- Imax [28]: 476%
- Activity [29]: Active
- Activity [30]: inactive
Compound: C=C[C@@]1(C)CC[C@H]2C(=CC[C@@H]3[C@]2(C)CCC[C@@]3(C)C(=O)O)C1 [ISOPIMARIC ACID]

- Imax [1]: -13.4%
- Imax [2]: -13.1%
Compound: C=C1CC[C@@H]2[C@](C)(CCC[C@]2(C)C(=O)OC)[C@H]1CCC1=CCOC1=O

- Imax [3]: 502%
- EC50 [4]: 33.3 µM
- Activity [5]: Dose-dependent effect
- Activity [6]: Active
- Ratio EC50 [31]: 10.3
- Ratio [32]: 0.92
- Imax [7]: 1090%
- Ratio EC50 [33]: 7.79
- Activity [8]: inactive
- Activity [9]: inactive
- Imax [10]: 513%
- Ratio [34]: 0.92
- Ratio EC50 [35]: 4.25
- Ratio EC50 [36]: 6.02
- EC50 [11]: 48.1 µM
- Activity [12]: Dose-dependent effect
- Activity [13]: inactive
- EC50 [14]: 56.6 µM
- Activity [15]: Dose-dependent effect
- Imax [16]: 1100%
- Activity [17]: Active
- Ratio [37]: 0.98
- Imax [39]: 856%
- Activity [19]: inactive
- EC50 [20]: 31.2 µM
- Activity [21]: Dose-dependent effect
- Ratio EC50 [41]: 12.8
- Activity [22]: inactive
- EC50 [23]: 40.7 µM
- Activity [24]: Dose-dependent effect
- Ratio [42]: 1.43
- Ratio EC50 [43]: 11.7
- EC50 [25]: 24.9 µM
- Activity [26]: Dose-dependent effect
- Activity [27]: Active
- Imax [28]: 520%
- Activity [29]: Active
- Ratio [44]: 0.94
- Activity [30]: inactive
- Ratio [45]: 0.5
Compound: C=C[C@]1(C)C=C2CC[C@@H]3[C@](C)(CCC[C@@]3(C)C(=O)O)[C@H]2CC1 [SANDARACOPIMARIC ACID]
- Activity [38]: 25.1 m
- Activity [40]: 22.3 m
